Columns and labels:
[1] = Reducing power; conditions: AAE units; X = EO or compound
Procedure, shortened: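 Reduction of potassium ferricyanide by the oils and individual components, by a published method, in triplicate. Results are reported as ascorbic acid equivalents per volume of EO, mean ± SD, with ANOVA/Tukey's HSD (p < 0.05).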

[2] = ABTS radical cation bleaching assay; conditions: TEAC units; X = EO or compound
Procedure, shortened: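 ABTS radical cation (ABTS•+) bleaching by essential oils and their individual components, run in triplicate by a published method. Results are given as mean ± SD, compared by ANOVA with Tukey's HSD (p < 0.05).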

[3] = Thiobarbituric acid reactive substances; conditions: for TBARS: BHTE units, X = EO or compound
Procedure, shortened: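 TBARS formation by oxidation measured in soybean lecithin homogenate as lipid-rich medium, by a published method, in triplicate. Values are expressed as μmol BHTE/mL EO, mean ± SD, with ANOVA/Tukey's HSD (p < 0.05).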

[4] = Oxygen radical absorption capacity; conditions: TEAC units; X = EO or compound
Procedure, shortened: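 Peroxyl radical (ROO) scavenging by the oils and individual components, following a published ORAC method, in triplicate. Data are mean ± SD, with significance by ANOVA/Tukey's HSD (p < 0.05).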

[5] = Chelating power; conditions: for ChP: EDTAE units, X = EO or compound
Procedure, shortened: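 Ferrous ion chelation by essential oils and their major components, by a published method, in triplicate. Results are expressed as EDTA equivalents per volume of EO, mean ± SD, with ANOVA/Tukey's HSD (p < 0.05).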

[6] = DPPH radical scavenging capacity; conditions: TEAC units; X = EO or compound
Procedure, shortened: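 DPPH radical scavenging by essential oils and individual components, by a published method, in triplicate. Values are expressed as μmol TE/mL EO and given as mean ± SD, with ANOVA/Tukey's HSD at p < 0.05.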

Compound | RdP [1] | ABTS [2] | TBARS [3] | ORAC [4] | ChP [5] | DPPH [6] | Chelating power (ChP), result in words [5] | TBARS antioxidant activity, result in words [3]
CC12CCC(CC1)C(C)(C)O2 [1,8-Cineole] | N/D (Activity lower than 0.05 units at a maximum assay concentration of 100 mM) | 0.2 ± 0.0 μmol TE/mL X | N/D (Activity lower than 0.05 units at a maximum assay concentration of 100 mM) | N/D (Activity lower than 0.05 units at a maximum assay concentration of 100 mM) | 6.7 ± 0.4 μmol EDTAE/mL X | N/D (Activity lower than 0.05 units at a maximum assay concentration of 100 mM) | – | –
CC1(C)C2CCC1(C)C(O)C2 (stereo not drawn) [Borneol] | N/D (Activity lower than 0.05 units at a maximum assay concentration of 100 mM) | N/D (Activity lower than 0.05 units at a maximum assay concentration of 100 mM) | N/D (Activity lower than 0.05 units at a maximum assay concentration of 100 mM) | N/D (Activity lower than 0.05 units at a maximum assay concentration of 100 mM) | N/D (Activity lower than 0.05 units at a maximum assay concentration of 100 mM) | N/D (Activity lower than 0.05 units at a maximum assay concentration of 100 mM) | – | –
C=C1C2CCC(C2)C1(C)C (stereo not drawn) [Camphene] | 3238.9 ± 157.4 μmol AAE/L X | 0.8 ± 0.0 μmol TE/mL X | N/D (Activity lower than 0.05 units at a maximum assay concentration of 100 mM) | N/D (Activity lower than 0.05 units at a maximum assay concentration of 100 mM) | 9.9 ± 0.7 μmol EDTAE/mL X | N/D (Activity lower than 0.05 units at a maximum assay concentration of 100 mM) | – | –
Cc1ccc(C(C)C)cc1O [Carvacrol] | 3239.6 ± 143.0 μmol AAE/L X | 7804.4 ± 268.1 μmol TE/mL X | 600.7 ± 102.2 μmol BHTE/mL X | 2.8 ± 0.1 μmol TE/μL X | N/D (Activity lower than 0.05 units at a maximum assay concentration of 100 mM) | 34.9 ± 2.5 μmol TE/mL X | – | –
C=CC(=C)CCC=C(C)C [Myrcene] | N/D (Activity lower than 0.05 units at a maximum assay concentration of 100 mM) | N/D (Activity lower than 0.05 units at a maximum assay concentration of 100 mM) | N/D (Activity lower than 0.05 units at a maximum assay concentration of 100 mM) | N/D (Activity lower than 0.05 units at a maximum assay concentration of 100 mM) | 14.4 ± 1.0 μmol EDTAE/mL X | N/D (Activity lower than 0.05 units at a maximum assay concentration of 100 mM) | – | –
CC(C)C12CCC(C)(O)C1C2 (stereo not drawn) [Sabinene hydrate] | N/D (Activity lower than 0.05 units at a maximum assay concentration of 100 mM) | 3.2 ± 0.2 μmol TE/mL X | 97.2 ± 4.2 μmol BHTE/mL X | 0.3 ± 0.0 μmol TE/μL X | 44.9 ± 3.7 μmol EDTAE/mL X | N/D (Activity lower than 0.05 units at a maximum assay concentration of 100 mM) | – | –
CC1=CCC(O)(C(C)C)CC1 (stereo not drawn) [Terpinen-4-ol] | N/D (Activity lower than 0.05 units at a maximum assay concentration of 100 mM) | 1.8 ± 0.1 μmol TE/mL X | 50.2 ± 10.6 μmol BHTE/mL X | 2.2 ± 0.1 μmol TE/μL X | 10.3 ± 0.7 μmol EDTAE/mL X | 0.3 ± 0.0 μmol TE/mL X | – | –
C=CC(C)(CCC=C(C)C)OC(C)=O (stereo not drawn) [linalyl acetate] | N/D (Activity lower than 0.05 units at a maximum assay concentration of 100 mM) | 0.3 ± 0.0 μmol TE/mL X | 19.6 ± 0.6 μmol BHTE/mL X | 1.0 ± 0.1 μmol TE/μL X | 125.7 ± 9.4 μmol EDTAE/mL X | N/D (Activity lower than 0.05 units at a maximum assay concentration of 100 mM) | high ChP | –
CC1=CCC2CC1C2(C)C (stereo not drawn) [α-Pinene] | N/D (Activity lower than 0.05 units at a maximum assay concentration of 100 mM) | N/D (Activity lower than 0.05 units at a maximum assay concentration of 100 mM) | 16.3 ± 0.5 μmol BHTE/mL X | 0.2 ± 0.0 μmol TE/μL X | 104.8 ± 7.0 μmol EDTAE/mL X | 0.1 ± 0.0 μmol TE/mL X | – | –
CC1=CC[C@@H](C(C)(C)O)CC1 [α-Terpineol] | N/D (Activity lower than 0.05 units at a maximum assay concentration of 100 mM) | 1.1 ± 0.1 μmol TE/mL X | 15.6 ± 0.5 μmol BHTE/mL X | 1.9 ± 0.1 μmol TE/μL X | 29.9 ± 1.9 μmol EDTAE/mL X | N/D (Activity lower than 0.05 units at a maximum assay concentration of 100 mM) | – | –
CC1=CC=C(C(C)C)CC1 [α-terpinene] | 11,531.4 ± 637.1 μmol AAE/L X | 24.6 ± 1.2 μmol TE/mL X | N/D (Activity lower than 0.05 units at a maximum assay concentration of 100 mM) | 0.4 ± 0.0 μmol TE/μL X | 385.6 ± 29.0 μmol EDTAE/mL X | 1.7 ± 0.1 μmol TE/mL X | high chelating activity | –
C=C1CC/C=C(\C)CC[C@@H]2[C@@H]1CC2(C)C [β-Caryophyllene] | N/D (Activity lower than 0.05 units at a maximum assay concentration of 100 mM) | N/D (Activity lower than 0.05 units at a maximum assay concentration of 100 mM) | 76.5 ± 3.4 μmol BHTE/mL X | 1.7 ± 0.1 μmol TE/μL X | 31.6 ± 2.2 μmol EDTAE/mL X | N/D (Activity lower than 0.05 units at a maximum assay concentration of 100 mM) | – | –
C=C1CCC2CC1C2(C)C (stereo not drawn) [β-Pinene] | N/D (Activity lower than 0.05 units at a maximum assay concentration of 100 mM) | 0.7 ± 0.0 μmol TE/mL X | 28.9 ± 1.9 μmol BHTE/mL X | N/D (Activity lower than 0.05 units at a maximum assay concentration of 100 mM) | 11.7 ± 0.7 μmol EDTAE/mL X | 0.1 ± 0.0 μmol TE/mL X | – | –
CC1=CCC(C(C)C)=CC1 [γ-terpinene] | 1990.6 ± 160.2 μmol AAE/L X | 15.6 ± 0.7 μmol TE/mL X | 273.2 ± 24.4 μmol BHTE/mL X | 1.1 ± 0.1 μmol TE/μL X | 2.0 ± 0.1 μmol EDTAE/mL X | 2.1 ± 0.1 μmol TE/mL X | – | strong TBARS antioxidant activity
